In the library only some 3.1% were active in any assay of this set; here they are far more common.
Myeloid diff 2 = promotes myeloid progenitor differentiation | calls only at 10 µM | ER-HoxA9 myeloid progenitors, lysozyme-GFP differentiation, flow cytometry | AID 624256 | actives 1% (n = 360,000);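 active = normalized GFP-positive differentiation at or above the plate's own cutoff, the solvent-only control mean plus 3 SD; inconclusive = no clear call, values can overlap the other calls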;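 also: cells exposed to compound for four days before flow analysis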
Fh CTSL1 inh = cathepsin L1 inhibition, PFM18AAP counter-screen | inhibition, % at 5.96 µM | recombinant F. hepatica cathepsin L1, Z-Leu-Arg-MCA fluorescence | actives 0.49% (n = 300,000);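 active = inhibition above the mean of all tested compounds plus 3 SD, set per screening campaign, cut at about 17% in these data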
NadD inh = blocks S. aureus nicotinate mononucleotide adenylyltransferase | purified NadD enzyme, colorimetric absorbance read-out | inhibition, % at 20 µM | actives 0.78% (n = 360,000); in the data active = inhibition above about 26%
PP5 primary = PP5 (human) phosphatase inhibition; P53041; purified PP5c, OMFP substrate fluorescence; inhibition, % at 6.7 µM; actives 0.18% (n = 320,000); AID 1987;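 active = inhibition above the campaign's mean inhibition across all tested compounds plus 3 SD, cut at about 9.5% in these data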
Target sequence (P53041 whole entry, looked up): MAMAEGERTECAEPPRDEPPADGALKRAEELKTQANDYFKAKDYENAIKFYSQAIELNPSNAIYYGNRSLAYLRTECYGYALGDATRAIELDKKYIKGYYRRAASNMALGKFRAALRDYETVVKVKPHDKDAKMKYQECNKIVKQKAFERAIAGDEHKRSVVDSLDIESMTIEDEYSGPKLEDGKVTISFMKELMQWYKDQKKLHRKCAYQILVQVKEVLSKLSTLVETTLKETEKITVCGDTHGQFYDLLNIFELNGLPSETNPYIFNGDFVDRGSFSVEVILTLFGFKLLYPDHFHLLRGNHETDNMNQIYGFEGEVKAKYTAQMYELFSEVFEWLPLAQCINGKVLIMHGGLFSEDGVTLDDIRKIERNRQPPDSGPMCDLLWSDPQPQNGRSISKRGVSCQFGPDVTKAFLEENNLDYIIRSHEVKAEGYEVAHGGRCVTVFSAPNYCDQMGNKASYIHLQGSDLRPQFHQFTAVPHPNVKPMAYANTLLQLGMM
PP1 inh = counter-screen for PP5 inhibitors: inhibitors of human PP1-alpha; P62136; purified PP1alpha, OMFP fluorescence; inhibition, % at 6.7 µM; actives 0.9% (n = 320,000); AID 2235;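 active = inhibition above the mean inhibition of all tested compounds plus 3 SD, computed separately for each screening campaign, cut at about 15% in these data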
HCV core dimer = HCV core protein dimerization inhibition; TR-FRET GST/Flag-core106 dimerization, 1536-well; inhibition, % at 5 µM; actives 0.33% (n = 300,000); AID 1899;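 active = inhibition above the mean of all tested compounds plus 3 SD, set per screening campaign, cut at about 45% in these data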
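Material: Tagged HCV core106 pair (GST and Flag) | Amount: GST-core106 13.5 nM, Flag-core106 17 nM | Medium: KF-containing HEPES buffer, pH 7.45, DTT, CHAPS, BSA | Reagent: Eu donor and XL665 acceptor anti-tag antibodies | Schedule: 4 h at 22.5 °C | Technique: Time-resolved FRET, ex 340 nm, em 617 and 671 nm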
PP1 confirm = confirmation of human PP1 phosphatase inhibitors | shares compounds with PP1 inh | purified PP1alpha, OMFP substrate fluorescence | inhibition, % at 6.7 µM | actives 52% (n = 1,900) | AID 2358;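 active = mean PP1 inhibition above a set limit taken from the earlier primary screen, cut at about 15% in these data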
PP5 inh counter = counter-screen for PP1 inhibitors: human PP5 phosphatase inhibition | shares compounds with PP1 inh | purified PP5c, OMFP fluorescence | inhibition, % at 6.7 µM | actives 4% (n = 1,900);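 active = mean PP5 inhibition over triplicate wells above about 9.5% taken from the earlier PP1 screen, limit read from the data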
Of the large screens only hits and unclear results are named; the others gave an inactive call (follow-up assays come after a bar, where shown).

COc1cc(/C=N/Nc2nc(Nc3ccc(C)cc3)nc(-n3nc(C)cc3C)n2)cc(OC)c1OC	PP1 inh 22.2 | PP1 confirm 21.4 | PP5 inh counter inactive
O=C(N/N=C/c1cc(Br)c(O)c(Br)c1)c1cc2c(ccc3ccccc32)o1	none (no result: Fh CTSL1 inh, PP5 primary, PP1 inh, HCV core dimer)
c1ccc(N2CCN(c3nc(-c4ccccn4)nc4ccccc34)CC2)cc1	PP1 inh 64 | PP1 confirm 46 | PP5 inh counter inactive
O=C(NC1CCCC1)c1nc2c(nnn2Cc2cccc(Cl)c2)c(=O)[nH]1	PP1 inh 21 | PP1 confirm inactive | PP5 inh counter inactive
COc1ccc(Sc2nc(-c3ccccn3)ncc2OC)cc1	PP1 inh 57.0 | PP1 confirm 55.9 | PP5 inh counter inactive
CCOC(=O)c1cc(-c2cccs2)nc2c1c(C)nn2-c1ccccn1	PP1 inh 23 | PP1 confirm 25 | PP5 inh counter inactive
COc1ccc(Cl)cc1NC(=O)COC(=O)C1CC(=O)N(Cc2ccccc2)C1 (stereo not given)	none (no result: Fh CTSL1 inh, PP5 primary, PP1 inh, HCV core dimer)
CC1CCN(S(=O)(=O)c2ccc3c(c2)N(CC(=O)NCCCN2CC(C)CC(C)C2)C(=O)CS3)CC1 (stereo not given)	none
COc1ccc(-c2ccnc3nc(-n4cccc4)nn23)cc1	PP1 inh 18.6 | PP1 confirm 19.5 | PP5 inh counter inactive
CC1(OC(=O)c2cccs2)C(=O)C=C2C=C(c3ccc(C#N)cc3)OC=C2C1=O (stereo not given)	PP1 inh 21 (no result: Myeloid diff 2, NadD inh) | PP1 confirm inactive | PP5 inh counter inactive
O=S1(=O)CC(N2CCCCC2)CN1Cc1cn(Cc2cccc(Cl)c2)nn1 (stereo not given)	none (no result: Fh CTSL1 inh, PP5 primary, PP1 inh, HCV core dimer)
CC(=O)c1sc2nc(-c3ccco3)ccc2c1N	none
Cc1ccccc1Oc1nc(-c2ccccn2)nc2ccccc12	PP1 inh 20 | PP1 confirm 16 | PP5 inh counter inactive
COc1cccc(CN(CCC(=O)O)Cc2cccc(OC)c2)c1	none (no result: Fh CTSL1 inh, PP5 primary, PP1 inh, HCV core dimer)
O=C(N/N=C/C=C/c1ccccc1[N+](=O)[O-])c1cc(-c2cccnc2)nc2ccccc12	none
O=C(O)c1cc(-c2ccc(N3CCOCC3)cc2)nn1-c1ccc(F)cc1F	PP1 inh 24 | PP1 confirm 27 | PP5 inh counter inactive
COc1cc(/C=N/Nc2nc(Nc3ccccc3)nc(-n3nc(C)cc3C)n2)cc(OC)c1OC	PP1 inh 24.2 | PP1 confirm 34.5 | PP5 inh counter inactive
Cc1cc(N/N=C/c2cccc(Cl)c2)nc(-n2nc(C)cc2C)n1	PP1 inh 18.4 | PP1 confirm 22.9 | PP5 inh counter inactive
CCCN=C1N(C)C[C@@H]2[C@@H]3C(=O)N(Cc4ccccc4)C(=O)[C@@H]3[C@](Cc3ccccc3)(C(=O)OC)N12	none (no result: Fh CTSL1 inh, PP5 primary, PP1 inh, HCV core dimer)
COC(=O)c1sc(N2C(=O)C(O)=C(C(=O)c3ccc(C)o3)C2c2cccs2)nc1C (stereo not given)	Myeloid diff 2 inconclusive, PP1 inh 23 | PP1 confirm 21 | PP5 inh counter inactive
Cc1cc(C(=O)Nc2ccccc2Cl)n(-c2ccccc2)n1	none
COc1ccc(NC(=S)NNc2ccc(S(=O)(=O)Nc3ccccc3C(=O)O)cc2[N+](=O)[O-])cc1	none
O=C(CCC(=O)Nc1cccc(Cl)c1)N/N=C/c1cc([N+](=O)[O-])ccc1O	none
COc1cc(/C(C)=C/c2ccccc2)c2c(c1)oc1ccccc12	none (no result: Myeloid diff 2, NadD inh)
C=CCNc1nc(-c2ccc([N+](=O)[O-])cc2)cs1	none
CCOc1ccc(Nc2ccc(N)c(S(=O)(=O)O)c2)cc1	none (no result: Fh CTSL1 inh, PP5 primary, PP1 inh, HCV core dimer)
CCN1C(=O)/C(=C\C=C\c2ccccc2[N+](=O)[O-])SC1=S	Myeloid diff 2 inconclusive (no result: Fh CTSL1 inh, PP5 primary, PP1 inh, HCV core dimer)
CCOC(=O)/C=c1/s/c(=C/c2ccc3cc(OC)ccc3c2)c(=O)n1CC(=O)NCC1CCCO1 (stereo not given)	none (no result: Fh CTSL1 inh, PP5 primary, PP1 inh, HCV core dimer)
Cc1c(N)cccc1-n1cnnn1	none
c1ccc(-c2nc(NCc3ccco3)c3ccccc3n2)nc1	PP1 inh 26 | PP1 confirm 24 | PP5 inh counter inactive
Cc1ccccc1NC(=O)COC(=O)/C=C/c1cn(-c2ccccc2)nc1-c1cccnc1	PP1 inh 31.6 | PP1 confirm 31.7 | PP5 inh counter inactive
Cc1ccc(NC(=O)C2(C)CCN2CCc2ccccc2)cc1O (stereo not given)	none (no result: Fh CTSL1 inh, PP5 primary, PP1 inh, HCV core dimer)
